Test results from ChEMBL document CHEMBL4325902, “Design, synthesis and biological evaluation of novel, orally bioavailable pyrimidine-fused heterocycles as influenza PB2 inhibitors” (Eur J Med Chem, 2019).

What was measured:
[1] = Cytotoxicity against MDCK cells assessed as reduction in cell viability after 5 days by CCK-8 assay; assay type: cell-based, Canis lupus familiaris; conditions: dog
Method in brief: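 MDCK cells seeded at 2×10^3 per well and grown overnight at 37°C, 5% CO2. Diluted compound (0.5% DMSO final) added without virus, then 5 days at 37°C. Viability read by CCK-8. CC50 is the concentration cutting viability to 50% of control, from a dose-response fit.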

[2] = AUC in CD-1 mouse at 10 mg/kg, po; assay type: ADME, organism-based; conditions: in vivo
Method in brief: (§1)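 Male CD-1 mice, n=3 per dose, values are cohort means. Dosed 1 mg/kg iv and 10 mg/kg po, each in 20% Solutol in water. Reported parameters are Cl, T1/2, Vd, AUC, Cmax, Tmax and %F.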

[3] = Oral bioavailability in CD-1 mouse at 10 mg/kg; assay type: ADME, organism-based; conditions: in vivo; method in brief: as §1
[4] = Volume of distribution in CD-1 mouse at 1 mg/kg, iv; assay type: ADME, organism-based; conditions: in vivo; method in brief: as §1
[5] = Tmax in CD-1 mouse at 10 mg/kg, po; assay type: ADME, organism-based; conditions: in vivo; method in brief: as §1
[6] = Cmax in CD-1 mouse at 10 mg/kg, po; assay type: ADME, organism-based; design: dose 10 mg/kg, route oral; conditions: in vivo; method in brief: as §1
[7] = Half life in CD-1 mouse liver microsomes at 1 uM preincubated for 10 mins followed by NADPH addition measured up to 60 mins by LC/MS/MS analysis; assay type: ADME, Microsome
Method in brief: (§2)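 Test compound at 1 µM with 0.5 mg/mL liver microsomal protein (CD-1 mouse, SD rat or human) in 100 mM potassium phosphate, pH 7.4. Preincubated 10 min at 37°C, then started with NADPH (1 mM generating system). Sampled at 0–60 min and stopped with cold acetonitrile containing internal standards. Compound loss gave T1/2. A no-NADPH control ran 60 min.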

[8] = Half life in Sprague-Dawley rat liver microsomes at 1 uM preincubated for 10 mins followed by NADPH addition measured up to 60 mins by LC/MS/MS analysis; assay type: ADME, Microsome; method in brief: as §2
[9] = AUC in CD-1 mouse at 1 mg/kg, iv; assay type: ADME, organism-based; conditions: in vivo; method in brief: as §1
[10] = Half life in human liver microsomes at 1 uM preincubated for 10 mins followed by NADPH addition measured up to 60 mins by LC/MS/MS analysis; assay type: ADME, Microsome; method in brief: as §2
[11] = Half life in CD-1 mouse at 1 mg/kg, iv; assay type: ADME, organism-based; conditions: in vivo; method in brief: as §1
[12] = Clearance in CD-1 mouse at 1 mg/kg, iv; assay type: ADME, organism-based; conditions: in vivo; method in brief: as §1
[13] = Cmax in CD-1 mouse at 1 mg/kg, po; assay type: ADME, organism-based; design: dose 1 mg/kg, route oral; conditions: in vivo
Method in brief: (§3)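 Male CD-1 mice, n=3 per dose, values are cohort means. Cassette PK: 0.5 mg/kg iv and 1 mg/kg po, both in 20% Solutol in water. Reported parameters are clearance, T1/2, Vd, AUC, Cmax, Tmax and %F.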

[14] = Tmax in CD-1 mouse at 1 mg/kg, po; assay type: ADME, organism-based; conditions: in vivo; method in brief: as §3
[15] = AUC in CD-1 mouse at 1 mg/kg, po; assay type: ADME, organism-based; conditions: in vivo; method in brief: as §3
[16] = Clearance in CD-1 mouse at 0.5 mg/kg, iv; assay type: ADME, organism-based; conditions: in vivo; method in brief: as §3
[17] = Half life in CD-1 mouse at 0.5 mg/kg, iv; assay type: ADME, organism-based; conditions: in vivo; method in brief: as §3
[18] = AUC in CD-1 mouse at 0.5 mg/kg, iv; assay type: ADME, organism-based; conditions: in vivo; method in brief: as §3
[19] = Oral bioavailability in CD-1 mouse at 1 mg/kg; assay type: ADME, organism-based; conditions: in vivo; method in brief: as §3
[20] = Volume of distribution in CD-1 mouse at 0.5 mg/kg, iv; assay type: ADME, organism-based; conditions: in vivo; method in brief: as §3

Cn1cc(F)c2c(N[C@H]3C4CCC(CC4)[C@@H]3C(=O)O)nc(-c3c[nH]c4ncc(F)cc34)nc21
CC50 at 120 h [1]: 0.6 µM

O=C(O)[C@H]1C2CCC(CC2)[C@@H]1Nc1nc(-c2n[nH]c3ncc(F)cc23)nc2c1SCC2
AUC [2]: 152 µM·h | bioavailability [3]: 57% | Vd [4]: 0.2 L/kg | Tmax [5]: 0.67 h | Cmax [6]: 32600 nM | half-life at 1 µM [7]: 1.71 h | CC50 at 120 h [1]: 4.9 µM | half-life at 1 µM [8]: > 2.42 h | AUC [9]: 28.7 µM·h | half-life at 1 µM [10]: > 2.42 h | half-life [11]: 3 h | clearance [12]: 1.3 mL/min/kg

O=C(O)[C@H]1C2CCC(CC2)[C@@H]1n1ccc2cnc(-c3c[nH]c4ncc(F)cc34)nc21
CC50 at 120 h [1]: 4 µM

O=C(O)[C@H]1C2CCC(CC2)[C@@H]1N1CCOc2cnc(-c3c[nH]c4ncc(F)cc34)nc21
CC50 at 120 h [1]: > 50 µM

O=C(O)[C@H]1C2CCC(CC2)[C@@H]1Nc1nc(-c2c[nH]c3ncc(F)cc23)nc2c1CSC2
CC50 at 120 h [1]: 4.4 µM

Cc1cccc2nc(N[C@H]3C4CCC(CC4)[C@@H]3C(=O)O)nc(-c3c[nH]c4ncc(F)cc34)c12
CC50 at 120 h [1]: 2.1 µM

Cc1cccc2nc(-c3c[nH]c4ncc(F)cc34)nc(N[C@H]3C4CCC(CC4)[C@@H]3C(=O)O)c12
CC50 at 120 h [1]: 4.7 µM

O=C(O)[C@H]1C2CCC(CC2)[C@@H]1Nc1nc(-c2c[nH]c3ncc(F)cc23)nc2c1SCC2
AUC [2]: 19.5 µM·h | bioavailability [3]: 71% | Vd [4]: 2.3 L/kg | Tmax [5]: 0.25 h | Cmax [6]: 15000 nM | half-life at 1 µM [7]: 0.855 h | CC50 at 120 h [1]: 4.5 µM | half-life at 1 µM [8]: 1.92 h | AUC [9]: 2.79 µM·h | half-life at 1 µM [10]: 1.66 h | half-life [11]: 2.3 h | clearance [12]: 13.8 mL/min/kg

N#Cc1cn([C@H]2C3CCC(CC3)[C@@H]2C(=O)O)c2nc(-c3c[nH]c4ncc(F)cc34)ncc12
CC50 at 120 h [1]: 5.4 µM

O=C(O)[C@H]1C2CCC(CC2)[C@@H]1Nc1nc(-c2c[nH]c3ncc(F)cc23)nc2ccoc12
CC50 at 120 h [1]: 6.2 µM

Cc1cnc2c(N[C@H]3C4CCC(CC4)[C@@H]3C(=O)O)nc(-c3c[nH]c4ncc(F)cc34)nc2c1
CC50 at 120 h [1]: 4.9 µM

O=C(O)[C@H]1C2CCC(CC2)[C@@H]1Nc1nc(-c2c[nH]c3ncc(F)cc23)nc2scnc12
CC50 at 120 h [1]: 1.5 µM

O=C(O)[C@H]1C2CCC(CC2)[C@@H]1Nc1nc(-c2c[nH]c3ncc(F)cc23)nc2c1CCC2
CC50 at 120 h [1]: 10 µM

O=C(O)[C@H]1C2CCC(CC2)[C@@H]1Nc1nc(-c2c[nH]c3ncc(F)cc23)nc2cccc(F)c12
CC50 at 120 h [1]: 1.8 µM

O=C(O)[C@H]1C2CCC(CC2)[C@@H]1Nc1nc(-c2n[nH]c3ncc(F)cc23)nc2sccc12
half-life at 1 µM [7]: 0.55 h | CC50 at 120 h [1]: 2.7 µM | half-life at 1 µM [8]: 1.08 h | half-life at 1 µM [10]: 1.18 h

O=C(O)[C@H]1C2CCC(CC2)[C@@H]1Nc1nc(-c2n[nH]c3ncc(F)cc23)nc2ccsc12
half-life at 1 µM [7]: 0.683 h | CC50 at 120 h [1]: 0.2 µM | half-life at 1 µM [8]: 1.22 h | half-life at 1 µM [10]: 1.28 h

O=C(O)[C@H]1C2CCC(CC2)[C@@H]1Nc1nc(-c2c[nH]c3ncc(F)cc23)nc2[nH]ccc12
CC50 at 120 h [1]: 15 µM

O=C(O)[C@H]1C2CCC(CC2)[C@@H]1Nc1nc(-n2ccc3ncc(F)cc32)ncc1F
CC50 at 120 h [1]: 1.1 µM

O=C(O)[C@H]1C2CCC(CC2)[C@@H]1Nc1nc(-c2c[nH]c3ncc(F)cc23)nc2nccnc12
CC50 at 120 h [1]: 46 µM

O=C(O)[C@H]1C2CCC(CC2)[C@@H]1Nc1nc(-c2c[nH]c3ccc(F)cc23)ncc1F
CC50 at 120 h [1]: 10 µM

O=C(O)[C@H]1C2CCC(CC2)[C@@H]1Nc1nc(-c2c[nH]c3ncc(F)cc23)nc2c1CCS2
CC50 at 120 h [1]: 5.6 µM

O=C(O)[C@H]1C2CCC(CC2)[C@@H]1Nc1nc(-c2c[nH]c3ncc(F)cc23)nc2cc(F)cnc12
CC50 at 120 h [1]: 1.4 µM

O=C(O)[C@H]1C2CCC(CC2)[C@@H]1Nc1nc(-c2c[nH]c3ncc(F)cc23)nc2c1CS(=O)(=O)C2
CC50 at 120 h [1]: > 50 µM

O=C(O)[C@H]1C2CCC(CC2)[C@@H]1Nc1nc(-c2c[nH]c3ncc(F)cc23)nc2sccc12
Cmax [13]: 509 nM | half-life at 1 µM [7]: 1.02 h | CC50 at 120 h [1]: 0.6 µM | half-life at 1 µM [8]: 1.52 h | half-life at 1 µM [10]: 1.74 h | Tmax [14]: 0.83 h | AUC [15]: 1.35 µM·h

O=C(O)[C@H]1C2CCC(CC2)[C@@H]1Nc1nc(-c2c[nH]c3ncc(F)cc23)nc2ccsc12
clearance [16]: 18.9 mL/min/kg | Cmax [13]: 172 nM | half-life [17]: 2 h | AUC [18]: 1.01 µM·h | half-life at 1 µM [7]: 0.808 h | bioavailability [19]: 37% | Vd [20]: 2.4 L/kg | CC50 at 120 h [1]: 1.5 µM | half-life at 1 µM [8]: 0.87 h | half-life at 1 µM [10]: 0.828 h | Tmax [14]: 0.4 h | AUC [15]: 0.69 µM·h

O=C(O)[C@H]1C2CCC(CC2)[C@@H]1Nc1nc(-c2c[nH]c3ncc(F)cc23)nc2c1S(=O)(=O)CC2
CC50 at 120 h [1]: > 50 µM

O=C(O)[C@H]1C2CCC(CC2)[C@@H]1Nc1nc(-c2c[nH]c3ncc(F)cc23)ncc1F [PIMODIVIR]
AUC [2]: 13.4 µM·h | bioavailability [3]: 100% | Vd [4]: 7.1 L/kg | Tmax [5]: 2.5 h | Cmax [6]: 2050 nM | half-life at 1 µM [7]: > 2.42 h | CC50 at 120 h [1]: 12 µM | half-life at 1 µM [8]: > 2.42 h | AUC [9]: 1.36 µM·h | half-life at 1 µM [10]: > 2.42 h | half-life [11]: 1.9 h | clearance [12]: 30.9 mL/min/kg

O=C(O)[C@H]1C2CCC(CC2)[C@@H]1Nc1nc(-c2c[nH]c3ncc(F)cc23)nc2c1CCCC2
CC50 at 120 h [1]: > 50 µM

O=C(O)[C@H]1C2CCC(CC2)[C@@H]1Nc1nc(-c2c[nH]c3ncc(F)cc23)nc2cc(C(F)F)sc12
CC50 at 120 h [1]: 3.3 µM

O=C(O)[C@H]1C2CCC(CC2)[C@@H]1Nc1nc(-c2c[nH]c3ncc(F)cc23)nc2cscc12
clearance [16]: 73.7 mL/min/kg | Cmax [13]: 29.2 nM | half-life [17]: 1.3 h | AUC [18]: 0.252 µM·h | bioavailability [19]: 10% | Vd [20]: 5.7 L/kg | CC50 at 120 h [1]: > 50 µM | Tmax [14]: 0.33 h | AUC [15]: 0.0488 µM·h

N#Cc1csc2c(N[C@H]3C4CCC(CC4)[C@@H]3C(=O)O)nc(-c3c[nH]c4ncc(F)cc34)nc12
CC50 at 120 h [1]: 0.7 µM

O=C(O)[C@H]1C2CCC(CC2)[C@@H]1Nc1nc(-c2c[nH]c3ncc(F)cc23)nc2cccnc12
CC50 at 120 h [1]: 7 µM

O=C(O)[C@H]1C2CCC(CC2)[C@@H]1n1cnc2cnc(-c3c[nH]c4ncc(F)cc34)nc21
CC50 at 120 h [1]: 21.7 µM
